# Source: PubChem (several laboratories)
# DTT redox prof = compounds producing H2O2 with reducing agent – biochemical, NIH compound library profiling, artefact control for MLSCN library redox annotation, primary screen; DTT-dependent redox cycling H2O2, phenol red/HRP absorbance; 100% = 100 µM peroxide control, 0% = buffer; activation, % at 10 µM; 200,000 tested, 0.03% active; AID 878;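 active = activation of at least 50% relative to the plate's high and low controls in the primary single-dose screen; inactive = activation below 50%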;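 also: compound incubated with DTT at 0.8 mM final as the reducing agent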
# PKD1 inh = PKD1 (human) kinase inhibition; PKD1 kinase fluorescence polarization assay; inhibition, % (concentration not given with the values); 200,000 tested, 0.056% active; AID 797; in the data active = inhibition above about 50%
# Calpain2 inh = inhibitors of pig calpain II. purified calpain II, fluorogenic peptide substrate, 30 min. inhibition, % at 16 µM. 220,000 tested, 0.37% active. AID 1236;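 active = inhibition above about 50%, limit read from the data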
# Pf gametocyte = P. falciparum stage V gametocyte viability inhibition | P. falciparum stage V gametocytes, ATP luminescence, 24 h | inhibition, % at 10.9 µM | 150,000 tested, 0.065% active | AID 743093;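 active = inhibition above the mean plus 3 SD of compounds within the control limits, set per campaign, cut at about 38% in these data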;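 also: 0% = DMSO wells and 100% = medium only without gametocytes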
# Efa HMGR inh = inhibitors of class II HMG-CoA reductase from Enterococcus faecalis | purified E. faecalis HMGR, NADPH absorbance 340 nm kinetic | inhibition, % at 10 µM | 190,000 tested, 0.41% active | AID 1066;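 active = inhibition above a set limit, the median over all tested compounds plus 3 SD, cut at about 9.5% in these data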;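 also: enzyme runs in reverse so mevalonate oxidation gives rising NADPH absorbance; 0% = complete reaction with DMSO and 100% = background rate lacking mevalonate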
# Rad51 HR inh = Rad51 (human) homologous recombination inhibition | Q06609 | hRad51 DNA strand exchange, fluorescence dequenching | inhibition, % at 10 µM | 200,000 tested, 0.085% active;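 active = inhibition above 40% at the single screening dose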;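 also: 0% = DMSO control wells and 100% = blanks with heterologous ssDNA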
# Target sequence (Q06609 whole entry, looked up): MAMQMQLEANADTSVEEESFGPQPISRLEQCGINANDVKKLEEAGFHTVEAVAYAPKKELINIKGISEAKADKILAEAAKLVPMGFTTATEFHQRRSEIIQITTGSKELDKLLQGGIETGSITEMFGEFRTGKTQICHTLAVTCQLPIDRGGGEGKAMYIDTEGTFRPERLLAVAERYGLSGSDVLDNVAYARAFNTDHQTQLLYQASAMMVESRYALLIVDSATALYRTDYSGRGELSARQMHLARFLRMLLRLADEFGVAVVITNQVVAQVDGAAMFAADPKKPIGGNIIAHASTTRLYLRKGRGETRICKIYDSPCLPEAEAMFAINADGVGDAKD
#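 System: hRad51 filaments on single-stranded DNA; reagent: Fluorescein- and BHQ1-tagged 47-mer duplex; compound dosing: one concentration, 10 µM final; timing: filaments 15 min 37 °C, then compound 30 min; measured by: fluorescein emission 520 nm, excitation 485 nm; benchmarks: per-plate controls and blanks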
# An asterisk follows results filed as active; · = no result given. An excerpt weighted towards active compounds, which were near 0.81% of everything screened.
SMILES,DTT redox prof,PKD1 inh,Calpain2 inh,Pf gametocyte,Efa HMGR inh,Rad51 HR inh
CC(=O)c1c(C(C)=O)c(C)n(C(c2ccccc2)c2ccccc2)c1C,-1,0,51*,2,-6,-7
C/C(=N\NC(=O)CSc1nc(C)cc(C)n1)c1ccc([N+](=O)[O-])cc1,·,·,-13,18,·,19
Cc1occc1-c1nnc(SCC(N)=O)o1,-1,2,-31,1,-7,-67
CCOC(=O)N1CCN(C(=O)Cn2ncc3ccccc32)CC1,0,0,-6,·,-6,-2
Cn1c(CCN2CCN(c3ccccc3)CC2)nc2cc(NC(=O)c3ccco3)ccc21,2,-12,-12,·,-1,·
CC(=O)Nc1ccc(C2=CC(=O)C[C@H](c3ccc4c(c3)OCO4)C2)cc1,·,·,·,-13,·,·
CCCc1ccc(Oc2c(-c3ccc(O)c(C)c3O)n[nH]c2C)cc1,-1,-3,36,-4,3,-6
O=C(Nc1ccncc1)c1cn(-c2ccccc2)nc1-c1cccs1,0,0,-12,5,13*,·
Cc1nc(N2CCN(Cc3ccccc3)CC2)nc2c1C(=O)CC(C)C2 (stereo unspecified),0,-3,68*,-6,-7,1
CC(=NCCc1c(C)[nH]c2ccc(C)cc12)C1=C(O)CC(c2ccccc2)CC1=O (stereo unspecified),0,2,-9,-7,-3,0
Cc1ccc(C(C)C)c(OCCNC(=S)Nc2cccc3ccccc23)c1,-1,0,51*,·,1,3
Cc1cccnc1NC(=O)Cn1nc([N+](=O)[O-])cc1C,3,-7,-8,7,14*,11
COCCn1c(C)cc(C(=O)COc2ccc(C)nc2[N+](=O)[O-])c1C,1,0,-24,11,13*,·
Cc1ccccc1C(=O)Oc1ccc(Sc2ccc(O)cc2)cc1,0,7,113*,13,-2,-4
COc1ccc(-c2[nH]ncc2CN2CCCC2c2nonc2C)c(F)c1 (stereo unspecified),0,-4,19,39*,-4,-3
COc1cccc(/C=C(/C(=O)OCC(N)=O)c2ccccc2)c1,-2,-3,31,38,-11,1
C[C@H](NC(=O)c1ccccc1Cl)C(=O)OC(C(=O)Nc1cc(C(F)(F)F)ccc1Cl)c1ccccc1 (stereo partly specified),0,-4,15,-11,-3,-10
COc1ccccc1S(=O)(=O)Cc1ccc(C(=O)NCCN(C)C)o1,-3,2,·,·,·,-3
COc1cccc(-n2c(SCC(=O)OC(C)C)nnc2-c2cccnc2)c1,1,-12,52*,9,-2,-5
c1ccc(-c2cn(-c3ccccc3)c3ncnc(N4CCCCC4)c23)cc1,-2,-5,53*,7,-7,-1
CCOC(=O)c1nc(NCCc2ccccc2)sc1C,0,-7,-9,·,11*,-6
Cc1ccc(N2CCN(C(=O)c3cc(C(=O)c4ccccc4C)c[nH]3)CC2)c(C)c1,0,-8,4,-17,8,43*
O=C(Nc1ccc(-c2nc3ccccc3s2)c(OC(=O)c2ccccc2)c1)c1ccccc1,0,-2,-361,-36,-1,·
COc1cccc(N2CC(=O)N(c3cccc(OC)c3)CC2=O)c1,0,-2,-21,4,9.7*,19
COc1ccc(NC(=O)c2ccccc2SC)cc1,0,2,90*,9,9.6*,-3
SMILES,DTT redox prof,PKD1 inh,Calpain2 inh,Pf gametocyte,Efa HMGR inh,Rad51 HR inh
Cc1[nH]nc2c1C(c1ccc(O)cc1)C1=C(CC(C)(C)CC1=O)N2 (stereo unspecified),-2,-5,-95,19,-2,2
Cc1ccc(-n2c(Cl)c(Cl)nc(Cl)c2=O)cc1,1,4,-14,·,0,4
Cc1cc(/C=C(\C#N)C(=O)Nc2ccccc2)c(C)n1-c1cccnc1,1,4,1,8,0,-6
CCCCOc1ccc(-c2nnn(CC(=O)NCc3ccco3)n2)cc1,1,5,41,·,-1,5
O=C(NC1=NCCS1)c1cccc(N2C(=O)c3ccccc3C2=O)c1,-1,-4,-2,27,-1,41*
Cc1occc1-c1nnc(SCC(=O)N2CCCCC2)o1,4,-6,4,-12,13*,5
Clc1ccc(-c2nn3c(-c4ccccc4)nnc3s2)cc1,1,-14,-61,2,-5,-12
CCc1ccc(OCc2n[nH]c(=S)n2Cc2ccccc2)cc1,-1,4,54*,-5,2,5
CC(=O)N(Cc1ccccc1)c1c(N)nc(N)[nH]c1=O,·,·,·,2,·,·
O=C(NNC(=O)c1cc(OCC(F)(F)F)ccc1OCC(F)(F)F)c1cccc(C(F)(F)F)c1,1,-1,92*,6,-2,-14
O=C(Cn1nnc2ccccc2c1=O)N[C@H](C(=O)O)c1ccccc1,·,·,-14,7,·,5
Cc1cc(NC(=S)N(Cc2cccc(Br)c2)CC2CCC(C(=O)O)CC2)ccc1Cl (stereo unspecified),0,6,53*,10,1,·
Cc1ccc(NC(=O)Cn2cnc([N+](=O)[O-])c2)cc1C,·,·,·,-22,·,·
CCN1CCN(c2nc(C)c3c(n2)CC(C)CC3=O)CC1 (stereo unspecified),0,-2,-9,11,-4,-11
CCC1Oc2ccccc2N(CC(=O)NCc2ccco2)C1=O (stereo unspecified),-1,-3,11,6,41*,0
COc1ccc(C(=O)Nc2ccc(S(=O)(=O)NC(C)(C)C)cc2)cc1[N+](=O)[O-],-1,14,54*,-14,-14,12
COc1ccc(CCNC2=CC(=O)N(c3ccc(F)cc3)C2=O)cc1,0,-2,-297,·,14*,-1
Cc1ccccc1NC(=O)c1ccc(N/N=C/c2ccccc2O)c([N+](=O)[O-])c1,-3,7,55*,24,4,·
O=C(COC(=O)c1ccc(Br)o1)Nc1ccc(S(=O)(=O)N2CCCC2)cc1,3,6,-16,·,-9,-2
Cc1occc1C(=O)N/N=C/C(Br)=C/c1ccccc1,0,1,2,·,10*,1
Cn1c(N)c(C(=O)COC(=O)CCCc2nc3ccccc3s2)c(=O)n(C)c1=O,0,-2,51*,·,-8,-13
N#Cc1ccc(OCc2noc(-c3ccsc3)n2)cc1,·,·,4,-7,·,0
N/N=C/C(=N\Nc1ccc(Cl)cc1)C(=O)c1ccncc1,·,·,-20,45*,·,15
CC(C)Cn1c(N)c(C(=O)COC(=O)c2ccc3c(c2)OCCO3)c(=O)n(C)c1=O,2,-5,-23,-52,-3,-5
CC(Sc1cccc[n+]1[O-])C(=O)Nc1cccc([N+](=O)[O-])c1 (stereo unspecified),-2,-7,6,·,-3,0
CCCCCCCOC(=O)C1=C(C)Nc2ncnn2C1c1cccs1 (stereo unspecified),0,1,-10,·,-7,-1
